Source: ChEMBL document CHEMBL1781999, “Lead optimization of aryl and aralkyl amine-based triazolopyrimidine inhibitors of Plasmodium falciparum dihydroorotate dehydrogenase with antimalarial activity in mice” (J Med Chem, 2011)
Values after ≈ are worked out from the molar mass of the structure shown.

Assays:
[1] = Inhibition of His6-tagged recombinant Plasmodium berghei dihydroorotate dehydrogenase expressed in Escherichia coli using L-dihydroorotate as substrate after 10 to 15 mins by DCIP dye-based assay; conditions: in the assay text read “5 to 10 mins” for “10 to 15 mins”
Outline: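 Truncated soluble enzyme lacking the N-terminal membrane domain. Final concentrations: 0.2 mM L-dihydroorotate, 0.02 mM CoQD, 0.12 mM DCIP. Reaction started with 10 nM enzyme and read at 600 nm for 5–10 min at 20 °C. Inhibitor 0.01–100 μM in 3-fold steps, in triplicate. IC50 from a three-parameter fit of vi/vo from initial rates.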

[2] = target: T1, Dihydroorotate dehydrogenase (Plasmodium falciparum, UniProt Q54A96); test: Inhibition of His6-tagged recombinant Plasmodium falciparum dihydroorotate dehydrogenase expressed in Escherichia coli using L-dihydroorotate as substrate after 5 to 10 mins by DCIP dye-based assay
T1 sequence (Q54A96 whole entry): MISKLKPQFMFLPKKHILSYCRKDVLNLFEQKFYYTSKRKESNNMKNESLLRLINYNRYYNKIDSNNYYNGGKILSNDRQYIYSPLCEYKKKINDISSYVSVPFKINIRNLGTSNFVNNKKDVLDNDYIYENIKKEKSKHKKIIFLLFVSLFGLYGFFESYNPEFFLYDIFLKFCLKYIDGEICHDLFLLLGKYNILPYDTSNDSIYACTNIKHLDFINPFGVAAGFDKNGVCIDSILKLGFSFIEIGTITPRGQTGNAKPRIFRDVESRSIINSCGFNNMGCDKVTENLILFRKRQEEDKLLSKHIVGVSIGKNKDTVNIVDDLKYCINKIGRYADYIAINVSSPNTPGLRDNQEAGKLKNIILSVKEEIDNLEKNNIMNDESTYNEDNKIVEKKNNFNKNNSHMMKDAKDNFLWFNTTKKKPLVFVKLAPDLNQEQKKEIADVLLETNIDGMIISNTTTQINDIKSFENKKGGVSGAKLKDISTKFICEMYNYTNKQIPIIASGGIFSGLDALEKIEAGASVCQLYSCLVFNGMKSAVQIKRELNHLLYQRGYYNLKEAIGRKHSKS

[3] = Partition coefficient, log D of the compound at pH 7.4 by UV-HPLC analysis; conditions: octanol/water
[4] = test system: Liver microsomes; test: Intrinsic clearance in human liver microsome assessed per mg of protein at 1 uM after 60 mins by LC-MS analysis; assay type: ADME; conditions: microsomes, 1 h, 1 µM
Outline: (§1)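 Microsomal stability. Compound at 1 μM with liver microsomes (0.4 mg/mL protein) in 0.1 M phosphate pH 7.4 at 37 °C. Started with an NADPH-regenerating system plus MgCl2; controls lacked NADPH. Quenched with cold acetonitrile at time points up to 60 min. Parent loss measured by LC-MS and fitted to exponential decay to give CLint.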

[5] = test system: Liver; test: Intrinsic clearance in mouse liver microsome assessed per mg of protein at 1 uM after 60 mins by LC-MS analysis; assay type: ADME; conditions: microsomes, 1 h; outline: as §1
[6] = Aqueous solubility of the compound in phosphate buffer at pH 6.5; assay type: physicochemical
Outline: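 Non-equilibrium solubility. Concentrated DMSO stocks were diluted into pH 6.5 phosphate buffer (final DMSO 1% v/v) and precipitation was monitored by nephelometry. Solubility is given as the concentration range just before a turbidity signal rose above background.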

[7] = test system: Plasmodium falciparum; test: Antimalarial activity against Plasmodium falciparum 3D7 infected in human A positive erythrocytes by [3H]hypoxanthine uptake assay in presence of serum in medium; assay type: functional, organism-based
Outline: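 Growth read by [3H]-hypoxanthine uptake. Each concentration run in quadruplicate and fitted to a four-parameter variable-slope log[I]-response model for 50% growth inhibition.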

[8] = target: Dihydroorotate dehydrogenase (quinone), mitochondrial (Homo sapiens, UniProt Q02127); test: Inhibition of His6-tagged recombinant human dihydroorotate dehydrogenase expressed in Escherichia coli using L-dihydroorotate as substrate after 5 to 10 mins by DCIP dye-based assay
[9] = Inhibition of His6-tagged recombinant Plasmodium berghei dihydroorotate dehydrogenase expressed in Escherichia coli using L-dihydroorotate as substrate after 5 to 10 mins by DCIP dye-based assay
[10] = Plasma protein binding in human by albumin chromatographic method; assay type: ADME, cell-free; conditions: read-out: PPB (converted)
[11] = phosphate buffer, read-out: solubility

Dihydroorotate dehydrogenase (quinone), mitochondrial, sequence (Q02127 whole entry): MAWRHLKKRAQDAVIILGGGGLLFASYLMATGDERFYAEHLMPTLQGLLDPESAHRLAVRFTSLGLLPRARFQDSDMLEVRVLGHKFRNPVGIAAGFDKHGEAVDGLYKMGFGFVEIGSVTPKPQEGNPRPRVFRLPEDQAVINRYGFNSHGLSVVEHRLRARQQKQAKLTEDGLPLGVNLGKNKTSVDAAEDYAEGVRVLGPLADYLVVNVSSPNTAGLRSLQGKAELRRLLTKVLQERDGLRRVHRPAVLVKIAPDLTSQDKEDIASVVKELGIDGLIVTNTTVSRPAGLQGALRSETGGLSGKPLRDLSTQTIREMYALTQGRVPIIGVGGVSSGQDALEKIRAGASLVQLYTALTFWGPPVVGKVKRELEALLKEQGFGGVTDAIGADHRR

Row | SMILES | IC50 [1] [µM] | IC50 [2] [µM] | EC50 [7] [µM] | IC50 [8] [µM] | also measured
1 | Cc1cc(Nc2ccc(N(C)C)cc2)n2ncnc2n1 | 12 | 0.82 | 2.7 | > 100 | logD [3]: 2.2; CL [4]: 9 µL/min/mg; CL [5]: 226 µL/min/mg; solubility [6, 11]: 93 µM (≈ 25 µg/mL)
2 | Cc1cc(NC2CCc3cc(F)ccc3C2)n2ncnc2n1 (stereo not given) | 1.9 | 0.63 | 2.5 |  | 
3 | Cc1cc(Nc2ccc(CC(F)(F)F)cc2)n2ncnc2n1 | 8.8 | 2.5 |  |  | 
4 | Cc1cc(Nc2ccc(C(C)(C)C#N)cc2)n2ncnc2n1 |  |  | 3.7 |  | 
5 | Cc1cc(NC2Cc3ccc(Br)cc3C2)n2ncnc2n1 (stereo not given) | 3.3 | 1.2 | 6.6 | > 50 | 
6 | Cc1cc(NCc2ccc(F)cc2)n2ncnc2n1 |  | > 100 | > 10 |  | 
7 | CCCCCCCCc1ccc(Nc2cc(C)nc3ncnn23)cc1 |  | > 50 | > 5 |  | IC50 [9]: > 100 µM
8 | Cc1cc(NC2CC2)n2ncnc2n1 |  | > 100 |  |  | 
9 | CCCCCc1ccc(Nc2cc(C)nc3ncnn23)cc1 | 22 | 0.82 | > 5 | > 100 | 
10 | Cc1cc(Nc2ccc(Cl)c(F)c2)n2ncnc2n1 | 1.3 | 0.55 | 3.5 | > 50 | 
11 | CCc1nc(N)nc(N)c1-c1ccc(Cl)cc1 [PYRIMETHAMINE] |  |  | 0.023 |  | fraction unbound [10]: 0.13
12 | Cc1cc(Nc2ccc(OCc3ccccc3)cc2)n2ncnc2n1 |  | 5.4 | > 10 |  | IC50 [9]: > 100 µM
13 | Cc1cc(NCc2ccccc2)n2ncnc2n1 |  | > 100 | > 10 |  | 
14 | Cc1cc(Nc2ccc(NC(C)(C)C)cc2)n2ncnc2n1 |  | > 50 | > 5 |  | IC50 [9]: > 100 µM
15 | Cc1ccc(Nc2c3c(nc4ncnn24)CCC3)cc1F | 1.3 |  | 8.3 | > 100 | 
16 | Cc1cc(NC2CCCC2)n2ncnc2n1 |  | > 100 |  |  | 
17 | Cc1cc(NCc2ccc(C(F)(F)F)cc2)n2ncnc2n1 |  | > 100 |  |  | IC50 [9]: > 100 µM
18 | Cc1cc(Nc2ccc(N3CCOCC3)cc2)n2ncnc2n1 |  | > 100 | > 10 |  | IC50 [9]: > 100 µM
19 | CCCCCCCNc1cc(C)nc2ncnn12 | 55 | 8.6 | 13 |  | 
20 | Cc1cc(NC2Cc3ccc(F)cc3C2)n2ncnc2n1 (stereo not given) | 1.4 | 0.61 | 1.3 | > 50 | 
21 | C=Cc1ccc(Nc2cc(C)nc3ncnn23)cc1 | 4.5 |  | 0.34 | > 100 | logD [3]: 2.4; CL [4]: 32 µL/min/mg; fraction unbound [10]: 0.156; CL [5]: 168 µL/min/mg; solubility [6, 11]: 25 µM (≈ 6.28 µg/mL)
22 | Cc1cc(Nc2ccc3[nH]c(C(F)(F)F)nc3c2)n2ncnc2n1 | > 50 | 21 | 25 |  | 
23 | Cc1cc(NC2CCC2)n2ncnc2n1 |  | > 100 |  |  | 
24 | Cc1cc(NC2CCCCC2)n2ncnc2n1 |  | > 100 |  |  | 
25 | FC(F)(F)c1ccc(Nc2cc(C(F)(F)F)nc3ncnn23)cc1 | 2.3 | 1.7 | > 10 | > 100 | 
26 | Cc1cc(Nc2ccc3ccccc3c2)n2ncnc2n1 |  |  |  |  | logD [3]: 3.2; fraction unbound [10]: 0.062; solubility [6, 11]: 45 µM (≈ 12.4 µg/mL)

Row | SMILES | IC50 [1] [µM] | IC50 [2] [µM] | EC50 [7] [µM] | IC50 [8] [µM] | also measured
27 | CCc1c(C)nc2ncnn2c1Nc1ccc(C(C)C)cc1 | 4.5 | 1.7 | > 10 | > 100 | 
28 | Cc1cc(Nc2ccc(C(F)(F)F)c(C(F)(F)F)c2)n2ncnc2n1 | 0.55 | 0.54 | 2.3 |  | 
29 | Cc1cc(Nc2ccc(OC(C)(C)C)cc2)n2ncnc2n1 |  | 44 | > 10 |  | 
30 | CCc1cc(Nc2ccc(C(F)(F)F)cc2)n2ncnc2n1 | 2 | 0.78 | 2.3 | > 100 | 
31 | Cc1cc(NCCc2ccccc2)n2ncnc2n1 | 27 | 15 | > 20 |  | 
32 | Cc1cc(Nc2ccc(SC(F)(F)F)cc2)n2ncnc2n1 | 1.2 | 0.61 | 0.27 | > 50 | CL [4]: < 5 µL/min/mg; fraction unbound [10]: 0.039; CL [5]: 119 µL/min/mg; solubility [6, 11]: 5 µM (≈ 1.63 µg/mL)
33 | CCCCCCc1ccc(Nc2cc(C)nc3ncnn23)cc1 | 20 | 4.2 | > 5 |  | 
34 | Cc1cc(NC2CCc3cc(Cl)ccc3C2)n2ncnc2n1 (stereo not given) |  | 0.67 | 10 |  | IC50 [9]: 10 µM
35 | Cc1cc(NC2CCCCCCC2)n2ncnc2n1 |  | > 100 |  |  | 
36 | FC(F)(F)c1ccc(Nc2cc(Cl)nc3ncnn23)cc1 | 0.13 | 0.17 | 3.4 | > 100 | 
37 | CCc1ccc(Nc2cc(C)nc3ncnn23)cc1 | 3.9 | 0.61 | 3.3 | > 100 | logD [3]: 2.6; CL [4]: 61 µL/min/mg; fraction unbound [10]: 0.12; solubility [6, 11]: 25 µM (≈ 6.33 µg/mL)
38 | Cc1cc(NC2CCCCCCCCCCC2)n2ncnc2n1 |  | 58 |  |  | 
39 | Cc1cc(Nc2ccc(C(C)(C)C)cc2)n2ncnc2n1 | 0.4 | 0.078 | 0.32 | > 100 | logD [3]: 3.4; CL [4]: 43 µL/min/mg; fraction unbound [10]: 0.068; solubility [6, 11]: 11 µM (≈ 3.09 µg/mL)
40 | COc1cc2c(cc1OC)CC(Nc1cc(C)nc3ncnn13)C2 | 41 | 4.6 | 7.7 |  | 
41 | CCCc1ccc(Nc2cc(C)nc3ncnn23)cc1 | 9 | 0.99 | 6.8 | > 100 | logD [3]: 3.1; CL [4]: 36 µL/min/mg; fraction unbound [10]: 0.065; solubility [6, 11]: 187 µM (≈ 50 µg/mL)
42 | Cc1cc(Nc2ccc(N3CCCC3)cc2)n2ncnc2n1 | > 50 | 3.5 | > 20 |  | 
43 | CCc1c(C)nc2ncnn2c1Nc1ccc(OC(F)(F)F)cc1 | 5.7 |  | > 10 | > 100 | 
44 | Cc1cc(NOc2ccccc2)n2ncnc2n1 |  | > 100 |  |  | IC50 [9]: > 100 µM
45 | Cc1cc(NC2CCCCCC2)n2ncnc2n1 |  | > 100 |  |  | 
46 | C#Cc1ccc(Nc2cc(C)nc3ncnn23)cc1 | 4.1 | 1.1 | 5.1 | > 100 | logD [3]: 2.2; CL [4]: 8 µL/min/mg; fraction unbound [10]: 0.182; CL [5]: 27 µL/min/mg; solubility [6, 11]: 100 µM (≈ 24.9 µg/mL)
47 | CCCCCCCc1ccc(Nc2cc(C)nc3ncnn23)cc1 | > 50 | 24 | > 5 |  | 
48 | Cc1cc(Nc2ccc(C3CC3)cc2)n2ncnc2n1 | 2.9 | 0.42 | 1.4 | > 100 | logD [3]: 2.7; CL [4]: 53 µL/min/mg; fraction unbound [10]: 0.132; CL [5]: 287 µL/min/mg; solubility ([6]; buffer): > 377 µM
49 | Cc1cc(Nc2ccc3c(c2)OCO3)n2ncnc2n1 | 55 | 1.6 | 21 | > 100 | logD [3]: 1.6; CL [4]: 11 µL/min/mg; solubility [6, 11]: 186 µM (≈ 50.1 µg/mL)
50 | CCCCc1ccc(Nc2cc(C)nc3ncnn23)cc1 | 5.25 | 0.28 | 4.8 | > 100 | logD [3]: 3.6; CL [4]: 36 µL/min/mg; fraction unbound [10]: 0.033; solubility [6, 11]: 11 µM (≈ 3.09 µg/mL)
51 | Cc1cc(Nc2ccc3c(c2)CCC3)n2ncnc2n1 | 1 | 0.22 | 0.8 | > 100 | logD [3]: 2.9; CL [4]: 77 µL/min/mg; fraction unbound [10]: 0.075; CL [5]: 341 µL/min/mg; solubility [6, 11]: 47 µM (≈ 12.5 µg/mL)
